Measured values as given in ChEMBL document CHEMBL1132259, “Non-peptide GPIIb/IIIa inhibitors. 20. Centrally constrained thienothiophene alpha-sulfonamides are potent, long acting in vivo inhibitors of platelet aggregation” (J Med Chem, 1999).

Key:
[1] = target: T1, Integrin alpha-IIb/beta-3 (Homo sapiens, UniProt P05106+P08514); test: In vitro inhibition of [125I]L-692884 binding to Fibrinogen receptor by silicate scintillation proximity assay(SPA); format: protein-complex assay
[2] = target: T1, Integrin alpha-IIb/beta-3; test: Equilibrium dissociation constant was measured from displacement of L-762,745 from Fibrinogen receptor of human platelets by flow cytometry
Target sequence in this assay (P05106 27-788 limits assumed): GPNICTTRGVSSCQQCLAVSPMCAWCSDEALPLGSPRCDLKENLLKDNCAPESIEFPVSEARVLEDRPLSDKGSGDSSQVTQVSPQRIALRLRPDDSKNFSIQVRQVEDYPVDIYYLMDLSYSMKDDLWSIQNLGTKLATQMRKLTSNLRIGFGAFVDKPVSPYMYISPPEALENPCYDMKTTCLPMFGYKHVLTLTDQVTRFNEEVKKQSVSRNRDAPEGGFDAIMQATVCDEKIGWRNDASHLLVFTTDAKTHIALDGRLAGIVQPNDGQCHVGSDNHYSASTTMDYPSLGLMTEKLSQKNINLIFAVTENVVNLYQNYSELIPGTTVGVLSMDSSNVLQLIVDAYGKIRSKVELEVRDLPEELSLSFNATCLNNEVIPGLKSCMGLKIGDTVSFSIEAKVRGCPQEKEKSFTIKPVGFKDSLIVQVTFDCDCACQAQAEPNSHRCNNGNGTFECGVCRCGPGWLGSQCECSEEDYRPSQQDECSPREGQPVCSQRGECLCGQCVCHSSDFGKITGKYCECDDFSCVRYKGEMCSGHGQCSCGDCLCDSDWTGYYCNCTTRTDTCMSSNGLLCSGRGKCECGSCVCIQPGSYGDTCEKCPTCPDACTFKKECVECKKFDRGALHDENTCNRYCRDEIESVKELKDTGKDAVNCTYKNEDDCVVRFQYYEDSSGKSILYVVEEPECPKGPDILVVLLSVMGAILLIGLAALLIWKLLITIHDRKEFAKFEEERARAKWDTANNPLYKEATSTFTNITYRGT
Target sequence in this assay (P08514 32-887 limits assumed): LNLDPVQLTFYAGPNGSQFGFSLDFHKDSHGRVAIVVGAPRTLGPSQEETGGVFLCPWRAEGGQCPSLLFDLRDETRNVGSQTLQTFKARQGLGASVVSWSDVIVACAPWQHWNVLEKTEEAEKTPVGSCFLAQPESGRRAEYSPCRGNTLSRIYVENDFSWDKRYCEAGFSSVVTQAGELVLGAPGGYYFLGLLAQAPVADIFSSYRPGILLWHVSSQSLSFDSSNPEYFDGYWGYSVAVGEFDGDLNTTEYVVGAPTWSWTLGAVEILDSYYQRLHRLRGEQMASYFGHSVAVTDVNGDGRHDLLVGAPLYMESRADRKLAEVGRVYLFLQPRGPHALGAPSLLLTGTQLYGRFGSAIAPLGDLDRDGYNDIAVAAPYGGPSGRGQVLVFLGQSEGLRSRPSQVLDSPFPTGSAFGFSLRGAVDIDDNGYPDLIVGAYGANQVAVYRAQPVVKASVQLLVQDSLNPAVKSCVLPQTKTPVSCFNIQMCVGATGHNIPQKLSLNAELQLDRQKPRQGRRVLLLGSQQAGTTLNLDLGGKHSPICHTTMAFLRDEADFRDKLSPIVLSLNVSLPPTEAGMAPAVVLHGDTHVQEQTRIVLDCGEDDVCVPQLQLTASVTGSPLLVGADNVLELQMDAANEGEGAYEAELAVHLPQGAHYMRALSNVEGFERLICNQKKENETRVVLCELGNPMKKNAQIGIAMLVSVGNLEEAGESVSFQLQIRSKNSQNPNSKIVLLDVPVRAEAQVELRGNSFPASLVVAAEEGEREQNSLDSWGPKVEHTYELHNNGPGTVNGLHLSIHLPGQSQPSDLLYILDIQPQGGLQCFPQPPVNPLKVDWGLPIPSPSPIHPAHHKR
Target sequence in this assay (P08514 891-1039 limits assumed): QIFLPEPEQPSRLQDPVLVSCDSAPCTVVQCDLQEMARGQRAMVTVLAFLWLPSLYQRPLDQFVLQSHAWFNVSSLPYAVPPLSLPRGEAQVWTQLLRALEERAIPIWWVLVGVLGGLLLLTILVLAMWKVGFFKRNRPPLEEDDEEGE

[3] = target: T1, Integrin alpha-IIb/beta-3; test: Displacement of L-762,745 from Fibrinogen Receptor of human platelets by flow cytometry
Method in brief: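 Resting human gel-filtered platelets at 2 × 10⁶ cells/mL final, incubated 2 h at room temperature with fluorescein-labelled L-762,745 (110 nM final) and competitor at 0.05–1000 nM. Read by flow cytometry (FACScan).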
Target sequence in this assay (P05106 27-788 limits assumed): as the sequence (P05106 27-788 limits assumed) above
Target sequence in this assay (P08514 32-887 limits assumed): as the sequence (P08514 32-887 limits assumed) above
Target sequence in this assay (P08514 891-1039 limits assumed): as the sequence (P08514 891-1039 limits assumed) above

[4] = target: T1, Integrin alpha-IIb/beta-3; test: Inhibition of [125I]L-692884 binding to purified GPIIb/IIIa by silicate scintillation proximity assay(SPA); format: protein-complex assay

Structure (SMILES): O=C(NC[C@H](NS(=O)(=O)c1cccs1)C(=O)O)c1cc2sc(CCC3CCNCC3)cc2s1
- IC50 [1]: 0.04 nM
- Kd [2]: 0.092 nM

Structure (SMILES): O=C(O)CCNC(=O)c1ccc2c(c1)C(=O)N(CCC1CCNCC1)C2
- IC50 [1]: 13 nM
- Kd [2]: 550 nM

Structure (SMILES): O=C(NC[C@H](NS(=O)(=O)c1cccnc1)C(=O)O)c1ccc2c(c1)C(=O)N(CCC1CCNCC1)C2
- Kd [2]: 2.2 nM

Structure (SMILES): O=C(NC[C@H](NS(=O)(=O)c1ccc(Cl)cc1)C(=O)O)c1cc2cc(CCC3CCNCC3)sc2s1
- IC50 [1]: 0.09 nM
- Kd [2]: 0.026 nM

Structure (SMILES): CS(=O)(=O)N[C@@H](CNC(=O)c1cc2cc(CCC3CCNCC3)sc2s1)C(=O)O
- Kd [3]: 52 nM
- ED50 [4]: 1.2 nM

Structure (SMILES): CCOCCS(=O)(=O)N[C@@H](CNC(=O)c1cc2cc(CCC3CCNCC3)sc2s1)C(=O)O
- Kd [3]: 1.2 nM
- ED50 [4]: 0.13 nM

Structure (SMILES): O=C(NC[C@H](NS(=O)(=O)c1ccccc1)C(=O)O)c1cc2cc(CCC3CCNCC3)sc2s1
- IC50 [1]: 0.03 nM
- Kd [2]: 0.023 nM

Structure (SMILES): O=C(NC[C@H](NS(=O)(=O)c1ccccc1)C(=O)O)c1cc2sc(CCC3CCNCC3)cc2s1
- Kd [2]: 0.15 nM

Structure (SMILES): O=C(NC[C@H](NS(=O)(=O)c1cccnc1)C(=O)O)c1cc2cc(CCC3CCNCC3)sc2s1
- IC50 [1]: 0.047 nM
- Kd [2]: 0.07 nM

Structure (SMILES): O=C(NCC(NS(=O)(=O)c1cccnc1)C(=O)O)c1cc2cc(CCC3CCNCC3)sc2s1 (single isomer, unassigned)
- Kd [2]: 28 nM
- ED50 [4]: 0.47 nM

Structure (SMILES): O=C(NC[C@H](NS(=O)(=O)c1cccnc1)C(=O)O)c1cc2cc(CCCC3CCNCC3)sc2s1
- IC50 [1]: 0.07 nM
- Kd [2]: 17 nM

Structure (SMILES): O=C(NC[C@H](NS(=O)(=O)c1cccnc1)C(=O)O)c1cc2cc(C3CCNCC3)sc2s1
- IC50 [1]: 0.45 nM
- Kd [2]: 22 nM

Structure (SMILES): O=C(NC[C@H](NS(=O)(=O)c1cccnc1)C(=O)O)c1cc2sc(CCC3CCNCC3)cc2s1
- Kd [3]: 0.08 nM
- ED50 [4]: 0.11 nM

Structure (SMILES): CCOCCS(=O)(=O)N[C@@H](CNC(=O)c1cc2sc(CCC3CCNCC3)cc2s1)C(=O)O
- Kd [3]: 1.1 nM
- ED50 [4]: 0.27 nM

Structure (SMILES): O=C(NC[C@H](NS(=O)(=O)c1cccs1)C(=O)O)c1cc2cc(CCC3CCNCC3)sc2s1
- IC50 [1]: 0.04 nM
- Kd [2]: 0.15 nM

Structure (SMILES): CCCCS(=O)(=O)N[C@@H](CNC(=O)c1cc2sc(CCC3CCNCC3)cc2s1)C(=O)O
- IC50 [1]: 0.21 nM
- Kd [2]: 3 nM

Structure (SMILES): CCCCS(=O)(=O)N[C@@H](CNC(=O)c1cc2cc(CCC3CCNCC3)sc2s1)C(=O)O
- Kd [3]: 5.6 nM
- ED50 [4]: 0.12 nM
